{"data": "Experimental data gathered from unrelated publications", "CD36": "Platelet glycoprotein 4 (CD36, Homo sapiens, UniProt P16671)", "AKR1B1": "Aldo-keto reductase family 1 member B1 (AKR1B1, Homo sapiens, UniProt P15121)", "TRPM8": "Transient receptor potential cation channel subfamily M member 8 (TRPM8, Homo sapiens, UniProt Q7Z2W7)", "LATS2": "Serine/threonine-protein kinase LATS2 (LATS2, Homo sapiens, UniProt Q9NRM7)"}
{"Structure (SMILES)": "Cc1ccc(C(=O)Nc2ccc(S(=O)(=O)O)c3cc(S(=O)(=O)O)cc(S(=O)(=O)O)c23)cc1NC(=O)c1cccc(NC(=O)Nc2cccc(C(=O)Nc3cc(C(=O)Nc4ccc(S(=O)(=O)O)c5cc(S(=O)(=O)O)cc(S(=O)(=O)O)c45)ccc3C)c2)c1", "target": "Electrogenic aspartate/glutamate antiporter SLC25A13, mitochondrial (SLC25A13, Homo sapiens, UniProt Q9UJS0)", "read-out": "binding", "method": "ITC", "pH": "pH 6.5", "quantity": "Kd", "result": "7.57 µM"}
{"Structure (SMILES)": "N#Cc1ccc(O[C@H]2CC[C@H](NC(=O)c3ccc(N4CCC(CN5CCN(c6cc7c(cc6F)C(=O)N(C6CCC(=O)NC6=O)C7=O)CC5)CC4)nn3)CC2)cc1Cl (some centres unmarked)", "target": "CD36", "read-out": "binding", "method": "SPR", "quantity": "Kd", "result": "5.9 µM"}
{"Structure (SMILES)": "COc1cc(/C=N/NC(=S)N/N=C/c2ccccc2)ccc1Oc1ccnc2cc(Cl)ccc12", "target": "AKR1B1", "read-out": "enzyme activity", "mode": "inhibitor", "method": "absorbance", "quantity": "IC50", "result": "17.2 µM"}
{"Structure (SMILES)": "COc1ccc(NC(=O)[C@@H]2C[C@H](C)CC[C@H]2C(C)C)cc1", "target": "TRPM8", "read-out": "ion current", "mode": "agonist", "method": "patch clamp", "quantity": "EC50", "result": "4 µM"}
{"Structure (SMILES)": "COc1cc(/C=N/NC(=S)N/N=C\\c2ccc(Cl)c(Cl)c2)ccc1Oc1ccnc2cc(Cl)ccc12", "target": "AKR1B1", "read-out": "enzyme activity", "mode": "inhibitor", "method": "absorbance", "quantity": "IC50", "result": "13.4 µM"}
{"Structure (SMILES)": "CNC(=O)C(C)(C(C)C)C(C)C", "target": "TRPM8", "read-out": "calcium signal", "mode": "agonist", "quantity": "EC50", "result": "56.5 µM"}
{"Structure (SMILES)": "Cc1cc(-c2ccnc3[nH]cc(F)c23)cc(F)c1[C@@]1(O)[C@H](C)CN(C2CCS(=O)(=O)CC2)C[C@@H]1C", "target": "LATS2", "read-out": "enzyme activity", "mode": "inhibitor", "method": "radiometric", "quantity": "IC50", "result": "0.0055 µM"}
{"Structure (SMILES)": "COc1cc(/C=N/NC(=S)N/N=C\\c2ccc([N+](=O)[O-])cc2)ccc1Oc1ccnc2cc(Cl)ccc12", "target": "AKR1B1", "read-out": "enzyme activity", "mode": "inhibitor", "method": "absorbance", "quantity": "IC50", "result": "16.6 µM"}
{"Structure (SMILES)": "O=C(c1ccccc1)c1ccc(OCCCn2cnc3ccccc3c2=O)cc1", "target": "CD36", "read-out": "binding", "method": "MST", "quantity": "Kd", "result": "10 µM"}
{"Structure (SMILES)": "NCCS(=O)(=O)O", "target": "Sodium- and chloride-dependent taurine transporter (SLC6A6, Homo sapiens, UniProt P31641)", "read-out": "binding", "method": "MST", "quantity": "Kd", "result": "0.71 µM"}
{"Structure (SMILES)": "CCCCC(=O)Nc1ccc(-c2ccc3ncn(CCC)c(=O)c3c2)cn1", "target": "Phosphatidylinositol 5-phosphate 4-kinase type-2 gamma (PIP4K2C, Homo sapiens, UniProt Q8TBX8, del300-341)", "read-out": "binding", "method": "ITC", "quantity": "Kd", "result": "0.123 µM"}
{"Structure (SMILES)": "Fc1c[nH]c2nccc(-c3ccc(C4CCNCC4)cc3)c12", "target": "LATS2", "read-out": "enzyme activity", "mode": "inhibitor", "method": "radiometric", "quantity": "IC50", "result": "0.011 µM"}
{"Structure (SMILES)": "CCCCCCCCCP(=O)(C(C)C)C(C)C", "target": "TRPM8", "read-out": "ion current", "mode": "agonist", "method": "patch clamp", "quantity": "EC50", "result": "24.8 µM"}
{"Structure (SMILES)": "COc1cc(/C=N/NC(=S)NN=Cc2ccc(CO)o2)ccc1Oc1ccnc2cc(Cl)ccc12", "target": "AKR1B1", "read-out": "enzyme activity", "mode": "inhibitor", "method": "absorbance", "quantity": "IC50", "result": "21.3 µM"}
{"Structure (SMILES)": "O=C1NC(c2cccc([N+](=O)[O-])c2)=CCN1c1ccccc1O", "target": "TRPM8", "read-out": "ion current", "mode": "agonist", "method": "patch clamp", "quantity": "EC50", "result": "0.412 µM"}
{"Structure (SMILES)": "OC1(c2ccc(-c3ccnc4[nH]cc(F)c34)cc2)CCNCC1", "target": "LATS2", "read-out": "enzyme activity", "mode": "inhibitor", "method": "radiometric", "quantity": "IC50", "result": "0.0057 µM"}
{"Structure (SMILES)": "Cc1ncsc1-c1ccc(CNC(=O)[C@@H]2C[C@@H](O)CN2C(=O)[C@@H](NC(=O)COCCOCCOCCNC(=O)C[C@@H]2N=C(c3ccc(Cl)cc3)c3c(sc(C)c3C)-n3c(C)nnc32)C(C)(C)C)cc1", "target": "CD36", "read-out": "binding", "method": "SPR", "quantity": "Kd", "result": "9.6 µM"}
